Assay [1] deals with E. faecalis NCTC 12201 vanA resistant. Kind of assay: MIC by microbroth dilution. The format is cell-based, Enterococcus faecalis. The method in brief: (§1)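 Broth microdilution per international standard ISO […]. The panel covered clinical isolates and NCTC/ATCC control organisms, including resistant phenotypes, and ampicillin was run alongside as comparator.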
On the technique in general: In broth dilution the organism is exposed to a series of concentrations in liquid medium.

Assay [2] relates to E. faecium 16568 sensitive. Kind of assay: MIC by microbroth dilution. The format is cell-based. The following applies: Enterococcus faecium. The procedure, abridged:
as §1

Assay [3] deals with S. aureus NCTC 12493 mecA resistant. Kind of assay: MIC by microbroth dilution. The format is cell-based. The method in brief:
as §1

The next assay deals with A.baumannii572 sensitive. Put plainly: MIC by microbroth dilution. In kind it is cell-based, Acinetobacter baumannii. The procedure, abridged: as §1
Assay [4] has as its system P. mirabilis NCTC 10975 sensitive. Put plainly: MIC by microbroth dilution. The format is cell-based, Proteus mirabilis. The procedure, abridged:
as §1

Assay [5] has as its system K. pneumoniae 21856 sensitive. Put plainly: MIC by microbroth dilution. In kind it is cell-based, Klebsiella pneumoniae. The method in brief:
as §1

Assay [6] concerns S. aureus ATCC 29213 sensitive. Put plainly: MIC by microbroth dilution. The format is cell-based. The procedure, abridged:
as §1

In assay [7] the test system is P. aeruginosa ATCC 27853 sensitive. Kind of assay: MIC by microbroth dilution. The format is cell-based, Pseudomonas aeruginosa. The method in brief: as §1
A further assay concerns the target P. aeruginosa PheRS (Pseudomonas aeruginosa, UniProt Q9I0A3). Put plainly: tRNA aminoacylation scintillation proximity assay, P. aeruginosa PheRS. The format is biochemical. The procedure, abridged:
(§2)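 E. coli tRNA was added and incubated 1 h at 37 °C, then stopped with EDTA. Poly-L-lysine yttrium silicate SPA beads in citric acid were added for 1 h before scintillation counting. DMSO-only controls were included, and IC50 came from a sigmoidal dose-response fit.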

Assay [8] relates to S. aureus SH1000 sensitive strain. Kind of assay: MIC against S. aureus SH1000 sensitive strain. The format is cell-based, Staphylococcus aureus. The following applies: for MIC: Staphylococcus aureus, read-out: MIC S. aureus Sensitive SH1000.
A further assay addresses S. pneumonia PheRS (Streptococcus pneumoniae, UniProt Q97S36). Kind of assay: tRNA aminoacylation scintillation proximity assay, S. pneumonia PheRS. In kind it is biochemical. The procedure, abridged:
as §2

Assay [9] deals with E. faecalis ATCC 51299 vanB resistant. Kind of assay: MIC by microbroth dilution. The format is cell-based, Enterococcus faecalis. The procedure, abridged:
as §1

The test system of assay [10] is E. coli ATCC 25922 sensitive. Put plainly: MIC by microbroth dilution. The format is cell-based. The procedure, abridged: as §1
The test system of assay [11] is B.cepacia NCTC 10661 sensitive. Kind of assay: MIC by microbroth dilution. The format is cell-based. The method in brief:
as §1

The subject of assay [12] is E. faecalisATCC 29212 sensitive. Kind of assay: MIC by microbroth dilution. The format is cell-based, Enterococcus faecalis. The method in brief: as §1
Assay [13] concerns S.enteritidis8204 sensitive. Kind of assay: MIC by microbroth dilution. In kind it is cell-based, Salmonella enteritidis. The method in brief:
as §1

Assay [14] relates to the tested bacteria (variety of clinically important pathogens). Kind of assay: MIC by microbroth dilution, summary in text for the panel of pathogens. The format is cell-based. The following applies: read-out: MIC, no inhibitory activity.
The test system of assay [15] is E. faecalis sensitive and vanA and vanB resistant strains. Kind of assay: MIC by microbroth dilution, summary in text for E. faecalis strains. The format is cell-based. The following applies: Enterococcus faecalis, read-out: moderate inhibitory activity (MIC). The procedure, abridged:
as §1

Where [16] appears, read: Enterococcus faecalis, NCTC12201.
Setting [17] is: Staphylococcus aureus, NCTC12493.
The mark [18] stands for this setting: Staphylococcus aureus, ATCC29213.
The mark [19] stands for this setting: Pseudomonas aeruginosa, ATCC27853.
Setting [20] is: Enterococcus faecalis, ATCC51299.
Setting [21] is: Enterococcus faecalis, ATCC29212.

SMILES strings stand for the structures. Values after ≈ are worked out from the molar mass of the structure shown. Where two headings read alike, the source gives them in different places. A value given as a limit tells only on which side of the number the result lay.

By MIC is commonly meant the lowest concentration found to suppress growth. As usually defined, the IC50 is the concentration that inhibits the measured activity by half.

P. aeruginosa PheRS, sequence (Q9I0A3 whole entry): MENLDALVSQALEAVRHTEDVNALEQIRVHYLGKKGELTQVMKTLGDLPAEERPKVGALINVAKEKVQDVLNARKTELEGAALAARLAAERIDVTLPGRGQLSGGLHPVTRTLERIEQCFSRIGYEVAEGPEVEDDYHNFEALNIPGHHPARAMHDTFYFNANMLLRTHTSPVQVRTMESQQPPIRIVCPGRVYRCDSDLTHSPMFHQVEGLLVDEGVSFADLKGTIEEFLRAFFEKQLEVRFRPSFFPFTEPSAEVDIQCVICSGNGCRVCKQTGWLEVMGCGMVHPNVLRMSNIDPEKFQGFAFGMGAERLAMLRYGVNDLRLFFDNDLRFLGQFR
P. aeruginosa PheRS, sequence (Q9I0A4 whole entry partner): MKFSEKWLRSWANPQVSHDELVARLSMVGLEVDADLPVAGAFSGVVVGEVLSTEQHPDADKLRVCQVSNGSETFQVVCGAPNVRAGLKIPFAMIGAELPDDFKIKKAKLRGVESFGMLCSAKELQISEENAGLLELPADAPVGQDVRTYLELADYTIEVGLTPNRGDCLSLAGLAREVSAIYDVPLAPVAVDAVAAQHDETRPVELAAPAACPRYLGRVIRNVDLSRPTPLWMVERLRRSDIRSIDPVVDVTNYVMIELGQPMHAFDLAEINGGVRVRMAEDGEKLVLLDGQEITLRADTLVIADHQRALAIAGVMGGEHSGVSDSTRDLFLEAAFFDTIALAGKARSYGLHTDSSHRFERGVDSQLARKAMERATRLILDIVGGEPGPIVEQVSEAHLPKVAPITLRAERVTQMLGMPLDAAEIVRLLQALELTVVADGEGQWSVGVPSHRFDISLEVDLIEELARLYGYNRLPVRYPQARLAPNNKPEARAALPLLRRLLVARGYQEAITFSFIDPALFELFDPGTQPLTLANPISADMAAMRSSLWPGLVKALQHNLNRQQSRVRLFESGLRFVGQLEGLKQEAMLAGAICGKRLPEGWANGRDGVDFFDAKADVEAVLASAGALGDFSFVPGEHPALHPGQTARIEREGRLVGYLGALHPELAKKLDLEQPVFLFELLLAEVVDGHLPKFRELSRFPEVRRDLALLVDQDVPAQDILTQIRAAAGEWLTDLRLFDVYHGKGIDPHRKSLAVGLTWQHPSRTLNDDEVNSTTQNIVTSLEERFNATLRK
S. pneumonia PheRS, sequence (Q97S36 whole entry): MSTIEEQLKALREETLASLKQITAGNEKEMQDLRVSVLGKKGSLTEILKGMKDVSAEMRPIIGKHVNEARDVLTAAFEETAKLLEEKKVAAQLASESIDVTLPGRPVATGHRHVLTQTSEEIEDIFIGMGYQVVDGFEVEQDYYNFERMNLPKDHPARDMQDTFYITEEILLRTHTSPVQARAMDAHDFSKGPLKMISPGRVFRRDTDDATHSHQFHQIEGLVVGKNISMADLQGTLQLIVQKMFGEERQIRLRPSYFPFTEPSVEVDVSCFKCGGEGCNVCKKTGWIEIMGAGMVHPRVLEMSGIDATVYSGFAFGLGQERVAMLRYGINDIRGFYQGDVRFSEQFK
S. pneumonia PheRS, sequence (Q97S34 whole entry, further chain): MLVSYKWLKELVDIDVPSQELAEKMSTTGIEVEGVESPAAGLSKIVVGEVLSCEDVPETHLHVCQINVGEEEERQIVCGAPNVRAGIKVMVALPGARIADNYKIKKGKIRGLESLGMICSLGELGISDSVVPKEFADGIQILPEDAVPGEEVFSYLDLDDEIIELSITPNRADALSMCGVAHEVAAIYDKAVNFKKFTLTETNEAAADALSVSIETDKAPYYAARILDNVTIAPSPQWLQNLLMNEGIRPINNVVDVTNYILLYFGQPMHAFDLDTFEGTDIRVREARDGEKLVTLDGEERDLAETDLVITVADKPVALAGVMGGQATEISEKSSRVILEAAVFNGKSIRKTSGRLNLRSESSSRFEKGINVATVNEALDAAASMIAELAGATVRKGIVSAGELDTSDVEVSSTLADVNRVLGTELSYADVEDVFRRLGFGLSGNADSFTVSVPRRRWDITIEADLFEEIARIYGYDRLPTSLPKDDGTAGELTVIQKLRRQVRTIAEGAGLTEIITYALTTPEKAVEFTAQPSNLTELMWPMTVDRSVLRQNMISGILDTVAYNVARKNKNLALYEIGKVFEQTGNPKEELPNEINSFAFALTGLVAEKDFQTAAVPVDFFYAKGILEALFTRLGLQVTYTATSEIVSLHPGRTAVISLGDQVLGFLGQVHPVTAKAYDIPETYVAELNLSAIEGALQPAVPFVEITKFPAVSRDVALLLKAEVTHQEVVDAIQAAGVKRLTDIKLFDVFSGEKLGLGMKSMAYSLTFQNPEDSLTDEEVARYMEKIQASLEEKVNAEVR

As for `CC1(C)S[C@@H]2[C@H](NC(=O)[C@H](N)c3ccccc3)C(=O)N2[C@H]1C(=O)O` [Amp, ampicillin, reference compound], the minimum inhibitory concentration (MIC) in [1] (setting [16]) was 16 µg/mL (≈ 45.8 µM); in assay [2] it was 4 µg/mL (≈ 11.4 µM); in [3] (setting [17]), more than 128 µg/mL; against A.baumannii572 sensitive (Acinetobacter baumannii) it was more than 128 µg/mL; in [4] (Proteus mirabilis, NCTC10975), more than 128 µg/mL; in [5] (Klebsiella pneumoniae), more than 128 µg/mL. For the same molecule, the MIC in assay [6] (setting [18]) was 4 µg/mL (≈ 11.4 µM); in assay [7] (setting [19]), more than 128 µg/mL.

With `COc1cc(OC)cc(C(=O)Nc2nnc(CCn3cnc4ccccc43)s2)c1` [11a, N-(5-(2-(1H-benzimidazol-1-yl)ethyl)-1,3,4-thiadiazol-2-yl)-3,5-dimethoxybenzamide], the IC50 stood at 742 µM on P. aeruginosa PheRS and 345 µM on S. pneumonia PheRS. Besides, in assay [8], the minimal inhibitory concentration (MIC) was more than 128 µg/mL.

Regarding `O=C(Nc1nnc(CCn2cnc3ccccc32)s1)c1ccc(F)cc1` [11b, N-(5-(2-(1H-benzimidazol-1-yl)ethyl)-1.3.4-thiadiazol-2-yl)-4fluorobenzamide], the minimal inhibitory concentration (MIC) in assay [1] (E. faecalis NCTC 12201 vanA resistant) is 32 µg/mL (≈ 87.1 µM); in [3] (S. aureus NCTC 12493 mecA resistant) it was 128 µg/mL (≈ 348 µM); in assay [9] (E. faecalis ATCC 51299 vanB resistant), 64 µg/mL (≈ 174 µM); against A.baumannii572 sensitive (A.baumannii572 sensitive) it was more than 128 µg/mL; in [10] (E. coli ATCC 25922 sensitive), more than 128 µg/mL; in assay [4] (P. mirabilis NCTC 10975 sensitive) it was more than 128 µg/mL. Besides, the MIC in assay [11] was more than 128 µg/mL; in assay [5] (K. pneumoniae 21856 sensitive), more than 128 µg/mL; in [6] (S. aureus ATCC 29213 sensitive), more than 128 µg/mL; in [12] (E. faecalis ATCC 29212 sensitive) it was 64 µg/mL (≈ 174 µM); in assay [7] (P. aeruginosa ATCC 27853 sensitive), more than 128 µg/mL; in assay [13] (S.enteritidis8204 sensitive), more than 128 µg/mL. Further, the IC50 came out at 907 µM on P. aeruginosa PheRS (read-out: P. aeruginosa PheRS IC50, aminoacylation SPA, 0.08 μM enzyme) and 685 µM at S. pneumonia PheRS (read-out: S. pneumonia PheRS IC50, aminoacylation SPA, 0.2 μM enzyme). The “MIC S. aureus Sensitive SH1000” value in assay [8] (S. aureus SH1000 sensitive strain) is more than 128 µg/mL.

In the case of `CCCSc1nnc(CCCn2cnc3ccccc32)n1-c1ccccc1` [16b, 1-(3-(4-Phenyl-5-(propylthio)-4H-1,2,4-triazol-3-yl)propyl)1H-benzimidazole], the IC50 against P. aeruginosa PheRS is 375 µM; against S. pneumonia PheRS it was 390 µM. Further, in assay [8], the MIC is more than 128 µg/mL.

On to `CCCSc1nnc(CCCn2cnc3c(N)ncnc32)n1-c1ccccc1` [17b, 9-(3-(4-Phenyl-5-(propylthio)-4H-1,2,4-triazol-3-yl)propyl)-9H-purin-6-amine], for which the MIC in assay [1] (setting [16]) was more than 128 µg/mL; in assay [2] it was more than 128 µg/mL; in assay [3] (setting [17]), more than 128 µg/mL; in assay [9] (setting [20]), more than 128 µg/mL; with A.baumannii572 sensitive (Acinetobacter baumannii), more than 128 µg/mL; in [10] (Escherichia coli, ATCC25922) it was more than 128 µg/mL. For the same molecule, the MIC in assay [4] (Proteus mirabilis, NCTC10975) is more than 128 µg/mL; in assay [8], more than 128 µg/mL; in assay [14], not below 128 µg/mL; in assay [5] (Klebsiella pneumoniae) it was more than 128 µg/mL; in assay [6] (setting [18]), more than 128 µg/mL; in assay [12] (setting [21]), more than 128 µg/mL. Besides, the MIC in assay [7] (setting [19]) and in [13] (Salmonella enterica) was more than 128 µg/mL throughout. The IC50 is 294 µM on P. aeruginosa PheRS and 686 µM at S. pneumonia PheRS.

For `CCSc1nnc(CCCn2cnc3c(N)ncnc32)n1-c1ccccc1` [17a, 9-(3-(5-(Ethylthio)-4-phenyl-4H-1,2,4-triazol-3-yl)propyl)-9H-purin-6-amine], the MIC in [1] (setting [16]) was 64 µg/mL (≈ 168 µM); in [3] (setting [17]) it was 128 µg/mL (≈ 336 µM); in [15], 32 to 64 µg/mL (≈ 84.1 to 168 µM); in assay [9] (setting [20]), 64 µg/mL (≈ 168 µM); against A.baumannii572 sensitive (Acinetobacter baumannii), more than 128 µg/mL; in assay [10] (Escherichia coli, ATCC25922), more than 128 µg/mL. In addition, the MIC in [4] (Proteus mirabilis, NCTC10975) was more than 128 µg/mL; in [8] it was more than 128 µg/mL; in assay [14] it was not below 128 µg/mL; in assay [5] (Klebsiella pneumoniae), more than 128 µg/mL; in [6] (setting [18]), more than 128 µg/mL; in assay [12] (setting [21]) it was more than 128 µg/mL. Moreover, the MIC in assay [7] (setting [19]) and in assay [13] (Salmonella enterica) was more than 128 µg/mL throughout. Besides, the IC50 against P. aeruginosa PheRS worked out at 199 µM; against S. pneumonia PheRS, 619 µM.

Take `CCSc1nnc(CCCn2cnc3ccccc32)n1-c1ccccc1` [16a, 1-(3-(5-(Ethylthio)-4-phenyl-4H-1,2,4-triazol-3-yl)propyl)-1H-benzimidazole]: the MIC is more than 128 µg/mL in [1] (setting [16]); more than 128 µg/mL in assay [2]; more than 128 µg/mL in assay [3] (setting [17]); more than 128 µg/mL in assay [9] (setting [20]); more than 128 µg/mL against A.baumannii572 sensitive (Acinetobacter baumannii); more than 128 µg/mL in assay [10] (Escherichia coli, ATCC25922). In addition, the MIC in assay [4] (Proteus mirabilis, NCTC10975) was more than 128 µg/mL; in assay [8], more than 128 µg/mL; in assay [14], not below 128 µg/mL; in assay [5] (Klebsiella pneumoniae) it was more than 128 µg/mL; in [6] (setting [18]), more than 128 µg/mL; in assay [12] (setting [21]) it was more than 128 µg/mL. For the same molecule, the MIC in [7] (setting [19]) and in assay [13] (Salmonella enterica) was more than 128 µg/mL throughout. In addition, the half-maximal inhibitory concentration (IC50) at P. aeruginosa PheRS is 343 µM; at S. pneumonia PheRS, 561 µM.

The values above are taken from paper PMC6959494 (Egyptian journal of chemistry, 2018).
